Reference: ChEMBL document CHEMBL3784976 (J Med Chem, 2016)

Legend:
[1] = target: T1, Transient receptor potential cation channel subfamily A member 1 (Homo sapiens, UniProt O75762); assay: Antagonist activity at human TRPA1 expressed in tetracycline-inducible T-REx expression system transfected CHO cells assessed as inhibition of AITC-induced Ca2+ influx preincubated for 2 mins followed by AITC addition measured for 2 mins by Fluo-4 dye based FLIPR assay; format: cell-based
[2] = target: T2, Transient receptor potential cation channel subfamily A member 1 (Rattus norvegicus, UniProt Q6RI86); assay: Antagonist activity at rat TRPA1 expressed in tetracycline-inducible T-REx expression system transfected CHO cells assessed as inhibition of AITC-induced Ca2+ influx preincubated for 2 mins followed by AITC addition measured for 2 mins by Fluo-4 dye based FLIPR assay; format: cell-based
[3] = Apparent intrinsic clearance in rat liver microsomes; format: ADME; settings: read-out: CLH(app)
[4] = Apparent intrinsic clearance in human liver microsomes; format: ADME; settings: read-out: CLH(app)
[5] = test system: Rattus norvegicus; assay: fCmax in rat at 30 mg/kg, po; format: ADME, organism-based; settings: in vivo
How it was run: (§1)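 Rats dosed orally at 30 mg/kg, or 10 mg/kg for one analogue, in 1% Tween 80/2% HPMC/97% water with methanesulfonic acid, pH 2.2.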

[6] = Cmax in rat at 30 mg/kg, po; format: ADME, organism-based; set-up: dose 30 mg/kg, route oral; settings: in vivo
How it was run: (§2)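 Rat oral PK at 30 mg/kg (10 mg/kg for one analogue) in 1% Tween 80/2% HPMC/97% water with methanesulfonic acid, pH 2.2.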

[7] = Fraction unbound in rat plasma; format: ADME, cell-free
[8] = Volume of distribution at steady state in rat at 0.5 mg/kg, iv as single dose; format: ADME, organism-based; settings: in vivo, read-out: Vdss
How it was run: (§3)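 Single intravenous dose of 0.5 mg/kg given to rats, formulated in 100% DMSO.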

[9] = Half life in rat at 0.5 mg/kg, iv administered as single dose; format: ADME, organism-based; settings: in vivo; how it was run: as §3
[10] = AUC (infinity) in rat at 30 mg/kg, po; format: ADME, organism-based; set-up: dose 30 mg/kg, time infinity, route oral; settings: in vivo; how it was run: as §2
[11] = Tmax in rat at 30 mg/kg, po; format: ADME, organism-based; settings: in vivo; how it was run: as §1
[12] = Half life in rat at 30 mg/kg, po; format: ADME, organism-based; settings: in vivo; how it was run: as §1
[13] = Oral bioavailability in rat at 30 mg/kg; format: ADME, organism-based; settings: in vivo; how it was run: as §1
[14] = target: T1, Transient receptor potential cation channel subfamily A member 1; assay: Agonist activity at human TRPA1 expressed in tetracycline-inducible T-REx expression system transfected CHO cells assessed as increase in Ca2+ influx measured for 2 mins by Fluo-4 dye based FLIPR assay; format: cell-based
How it was run: (§4)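 FLIPR Tetra Ca2+ flux with Fluo-4 NW dye plus probenecid. Cells were seeded 24 h ahead in medium with […]. Dye loading ran 30 min at 37 °C, then 30 min at RT. Compound was added and agonist signal read for 2 min. Data were expressed as POC of DMSO (low) vs saturating AITC (high: 15 μM human, 200 μM rat) and fitted to a four-parameter equation.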

[15] = target: T2, Transient receptor potential cation channel subfamily A member 1; assay: Agonist activity at rat TRPA1 expressed in tetracycline-inducible T-REx expression system transfected CHO cells assessed as increase in Ca2+ influx measured for 2 mins by Fluo-4 dye based FLIPR assay; format: cell-based; how it was run: as §4
[16] = target: Transient receptor potential cation channel subfamily V member 1 (Homo sapiens, UniProt Q8NER1); assay: Antagonist activity at human TRPV1 expressed in CHO cells assessed as inhibition of capsaicin-induced Ca2+ influx preincubated for 2.5 mins followed by capsaicin addition measured for 1 min by luminescence assay; format: cell-based
[17] = target: T2, Transient receptor potential cation channel subfamily A member 1; assay: Antagonist activity at rat TRPA1 expressed in tetracycline-inducible T-REx expression system transfected CHO cells assessed as inhibition of AITC-induced 45Ca2+ uptake preincubated for 1 min followed by AITC addition measured after 12 mins; format: cell-based
[18] = target: T1, Transient receptor potential cation channel subfamily A member 1; assay: Antagonist activity at human TRPA1 expressed in tetracycline-inducible T-REx expression system transfected CHO cells assessed as inhibition of AITC-induced 45Ca2+ uptake preincubated for 1 min followed by AITC addition measured after 12 mins; format: cell-based
[19] = target: T2, Transient receptor potential cation channel subfamily A member 1; assay: Agonist activity at rat TRPA1 expressed in tetracycline-inducible T-REx expression system transfected CHO cells by 45Ca2+ uptake assay; format: cell-based
[20] = target: T1, Transient receptor potential cation channel subfamily A member 1; assay: Agonist activity at human TRPA1 expressed in tetracycline-inducible T-REx expression system transfected CHO cells by 45Ca2+ uptake assay; format: cell-based
[21] = target: Transient receptor potential cation channel subfamily V member 3 (Rattus norvegicus); assay: Antagonist activity at rat TRPV3 expressed in tetracycline-inducible T-REx expression system transfected CHO cells assessed as inhibition of […]-induced Ca2+ influx preincubated for 1 min followed by […] addition measured for 1 min by luminescence assay
[22] = test system: Liver microsome; assay: Drug metabolism in rat liver microsomes assessed as 3-((3-(2-(4-Chlorophenyl)-2-hydroxyethyl)-1,2,4-oxadiazol-5-yl)-methyl)pyrido[2,3-d]pyrimidin-4(3H)-one formation; format: ADME
[23] = test system: Liver microsome; assay: Drug metabolism in human liver microsomes assessed as 3-((3-(2-(4-Chlorophenyl)-2-hydroxyethyl)-1,2,4-oxadiazol-5-yl)-methyl)pyrido[2,3-d]pyrimidin-4(3H)-one formation; format: ADME
[24] = Clearance in rat at 0.5 mg/kg, iv as single dose; format: ADME, organism-based; settings: in vivo

T2 sequence (Q6RI86 whole entry): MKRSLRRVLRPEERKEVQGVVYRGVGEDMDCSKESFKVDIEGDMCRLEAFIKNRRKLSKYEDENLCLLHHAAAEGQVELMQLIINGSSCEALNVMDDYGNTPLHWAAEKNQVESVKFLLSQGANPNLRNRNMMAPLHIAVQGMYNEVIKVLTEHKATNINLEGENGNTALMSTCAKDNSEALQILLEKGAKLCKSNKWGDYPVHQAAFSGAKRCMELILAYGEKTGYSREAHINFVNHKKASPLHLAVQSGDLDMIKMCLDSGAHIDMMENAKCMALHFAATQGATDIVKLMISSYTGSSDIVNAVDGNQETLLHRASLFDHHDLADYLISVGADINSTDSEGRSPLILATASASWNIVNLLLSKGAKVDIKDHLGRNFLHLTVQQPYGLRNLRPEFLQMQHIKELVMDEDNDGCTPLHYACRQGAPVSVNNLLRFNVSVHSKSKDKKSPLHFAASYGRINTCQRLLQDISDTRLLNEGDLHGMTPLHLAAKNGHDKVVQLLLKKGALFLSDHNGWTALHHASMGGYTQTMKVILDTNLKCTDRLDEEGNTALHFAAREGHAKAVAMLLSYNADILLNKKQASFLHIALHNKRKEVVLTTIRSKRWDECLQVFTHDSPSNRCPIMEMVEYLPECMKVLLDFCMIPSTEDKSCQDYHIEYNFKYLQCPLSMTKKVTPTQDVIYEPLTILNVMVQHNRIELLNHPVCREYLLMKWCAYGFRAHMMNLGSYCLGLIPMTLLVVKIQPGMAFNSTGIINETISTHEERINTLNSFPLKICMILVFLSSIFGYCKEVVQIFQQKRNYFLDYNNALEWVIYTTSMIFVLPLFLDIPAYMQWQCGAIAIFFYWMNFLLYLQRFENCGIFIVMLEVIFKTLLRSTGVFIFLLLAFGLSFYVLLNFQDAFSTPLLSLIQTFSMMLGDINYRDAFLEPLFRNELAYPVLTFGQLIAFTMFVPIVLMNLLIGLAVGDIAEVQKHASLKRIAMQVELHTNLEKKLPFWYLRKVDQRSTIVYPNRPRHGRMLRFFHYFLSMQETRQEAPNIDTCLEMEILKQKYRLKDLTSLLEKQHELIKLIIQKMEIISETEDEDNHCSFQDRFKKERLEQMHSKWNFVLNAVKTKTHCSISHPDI
T1 sequence (O75762 whole entry): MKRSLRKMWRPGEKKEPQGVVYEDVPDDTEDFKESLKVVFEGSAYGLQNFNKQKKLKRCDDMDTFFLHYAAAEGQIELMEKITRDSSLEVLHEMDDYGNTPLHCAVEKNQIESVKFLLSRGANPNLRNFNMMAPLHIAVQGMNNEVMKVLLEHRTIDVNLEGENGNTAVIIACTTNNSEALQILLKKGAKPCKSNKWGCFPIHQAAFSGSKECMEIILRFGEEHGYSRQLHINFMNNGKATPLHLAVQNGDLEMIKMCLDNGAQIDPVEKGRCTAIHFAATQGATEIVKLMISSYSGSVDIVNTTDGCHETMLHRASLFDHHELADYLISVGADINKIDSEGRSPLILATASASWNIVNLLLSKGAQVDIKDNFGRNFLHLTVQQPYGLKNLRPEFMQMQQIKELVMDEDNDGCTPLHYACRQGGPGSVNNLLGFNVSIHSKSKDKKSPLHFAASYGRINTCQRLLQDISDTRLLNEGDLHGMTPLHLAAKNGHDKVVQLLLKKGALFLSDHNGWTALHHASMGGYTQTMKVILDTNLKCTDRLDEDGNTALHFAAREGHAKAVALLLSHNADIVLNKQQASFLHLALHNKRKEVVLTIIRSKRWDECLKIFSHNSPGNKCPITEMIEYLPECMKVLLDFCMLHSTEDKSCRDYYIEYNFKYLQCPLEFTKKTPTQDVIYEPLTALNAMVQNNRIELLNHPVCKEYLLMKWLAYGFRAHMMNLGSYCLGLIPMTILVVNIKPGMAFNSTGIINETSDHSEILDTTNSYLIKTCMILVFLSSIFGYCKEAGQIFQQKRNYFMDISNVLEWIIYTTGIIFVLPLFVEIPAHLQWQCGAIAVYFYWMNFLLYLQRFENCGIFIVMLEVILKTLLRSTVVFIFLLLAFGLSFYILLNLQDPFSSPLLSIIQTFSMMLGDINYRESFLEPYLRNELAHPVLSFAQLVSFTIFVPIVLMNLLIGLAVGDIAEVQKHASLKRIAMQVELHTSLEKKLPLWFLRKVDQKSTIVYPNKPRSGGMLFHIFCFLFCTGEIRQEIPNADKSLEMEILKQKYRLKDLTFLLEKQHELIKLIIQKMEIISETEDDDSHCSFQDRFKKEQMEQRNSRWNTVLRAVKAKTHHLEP
Transient receptor potential cation channel subfamily V member 1, sequence (Q8NER1 whole entry): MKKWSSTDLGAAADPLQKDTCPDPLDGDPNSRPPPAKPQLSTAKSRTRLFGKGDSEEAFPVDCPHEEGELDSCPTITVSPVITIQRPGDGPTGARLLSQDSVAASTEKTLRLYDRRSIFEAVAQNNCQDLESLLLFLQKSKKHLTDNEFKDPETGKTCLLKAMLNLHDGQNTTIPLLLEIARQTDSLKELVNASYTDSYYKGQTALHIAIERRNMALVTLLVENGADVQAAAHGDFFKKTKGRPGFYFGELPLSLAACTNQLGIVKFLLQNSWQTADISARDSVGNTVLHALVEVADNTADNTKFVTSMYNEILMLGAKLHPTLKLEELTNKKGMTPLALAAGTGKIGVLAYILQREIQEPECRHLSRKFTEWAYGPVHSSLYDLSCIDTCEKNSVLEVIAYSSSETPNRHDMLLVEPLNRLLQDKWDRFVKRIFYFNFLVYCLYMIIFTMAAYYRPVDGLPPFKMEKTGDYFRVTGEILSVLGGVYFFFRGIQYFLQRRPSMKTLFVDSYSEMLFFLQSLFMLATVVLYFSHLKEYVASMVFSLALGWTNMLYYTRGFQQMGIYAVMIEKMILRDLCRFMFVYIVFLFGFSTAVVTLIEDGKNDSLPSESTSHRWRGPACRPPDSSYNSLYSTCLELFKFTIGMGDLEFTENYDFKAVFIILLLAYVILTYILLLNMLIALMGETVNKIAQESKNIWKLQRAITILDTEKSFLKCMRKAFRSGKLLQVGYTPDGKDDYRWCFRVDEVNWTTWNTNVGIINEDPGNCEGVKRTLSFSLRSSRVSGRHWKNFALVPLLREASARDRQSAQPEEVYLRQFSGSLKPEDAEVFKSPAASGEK

Structure (SMILES)	IC50 [1] [nM]	IC50 [2] [nM]	microsomal CLint [3] [µL/min/mg]	microsomal CLint [4] [µL/min/mg]	also measured
Cc1ccc2ncn(CC(=O)NCCc3ccc(Cl)cc3)c(=O)c2c1	265	287			
O=C(Cn1cnc2c(C(F)(F)F)cccc2c1=O)NCCc1ccc(Cl)cc1	286	306	> 399	397	
C/C(=C\c1nc(Cn2cnc3ncccc3c2=O)no1)c1ccc(Cl)cc1					fCmax [5]: 0.1 µM; Cmax [6]: 8 µM; fraction unbound [7]: 0.012; Vd [8]: 1.4 L/kg; half-life [9]: 4.2 h; AUC(0-inf) [10]: 94.9 µM·h; Tmax [11]: 2.7 h; half-life [12]: 5.1 h; bioavailability [13]: 32%
Cc1cccc2c(=O)n(CC(=O)NCCc3ccc(OC(F)F)cc3)cnc12	685	142	> 399	194	EC50 [14]: > 25000 nM; EC50 [15]: > 25000 nM; IC50 [16]: > 20000 nM; IC50 [17]: 2620 nM; IC50 [18]: 6270 nM; EC50 [19]: > 47000 nM; EC50 [20]: > 47000 nM; IC50 [21]: > 20000 nM
O=C(Cn1cnc2ccccc2c1=O)NCCc1ccc(Cl)cc1	> 16700		104	31	
Cc1ccnc2ncn(Cc3nc(CCc4ccc(Cl)cc4)no3)c(=O)c12	16	35	> 399	340	
O=c1c2cccnc2ncn1Cc1nc(CCc2ccc(Cl)cc2)no1	41	21	131	32	fraction unbound [7]: 0.144; Drug metabolism [22]: metabolite_detected; Drug metabolism [23]: metabolite_detected; IC50 [17]: 120 nM; IC50 [18]: 376 nM; EC50 [19]: > 40000 nM; EC50 [20]: > 40000 nM; clearance [24]: 98.3 mL/min/kg; Vd [8]: 2 L/kg; half-life [9]: 0.3 h
COc1cccc(CCNC(=O)Cn2cnc3c(C)cccc3c2=O)c1	> 16700	> 16700			
Cc1ccc2c(=O)n(CC(=O)NCCc3ccc(Cl)cc3)cnc2c1	> 4200	> 16700	829	144	
COc1ccccc1CCNC(=O)Cn1cnc2c(C)cccc2c1=O	> 16700	> 16700			
O=C(Cn1cnc2ncccc2c1=O)NCCc1ccc(Cl)cc1	1180	1170	18	< 14	
O=C(Cn1cnc2cnccc2c1=O)NCCc1ccc(Cl)cc1	1710	1080	179	14	
